Assay results collected from several papers.
Protocols differ between the studies behind these lines.
Target: Homeodomain-interacting protein kinase 1 (HIPK1, Homo sapiens, UniProt Q86Z02)

CCN(CC)CCNC(=O)c1c(C)[nH]c(/C=C2\C(=O)Nc3ccc(F)cc32)c1C — inhibition (enzyme activity, inhibitor; 0.3 µM): 26%
COc1cccc(Nc2nc3cc(C(=O)O)ccc3c3cnccc23)c1 — remaining activity (enzyme activity, inhibitor, radiometric; 1 µM): 11%
O=C(NCCCC1CCCCC1)c1ccc(CNC(=O)c2cnn(-c3ccccc3)c2C(F)(F)F)cc1 — remaining binding (cell-free assay, competition with immobilised ligand; 0.1 µM): 99%
N#CCCc1ccc2c(c1)-c1[nH]c3ccc([N+](=O)[O-])cc3c1CC(=O)N2 — remaining signal (cell-free assay; 0.5 µM): 97.9%
CCCS(=O)(=O)Nc1ccc(F)c(C(=O)c2c[nH]c3ncc(-c4ccc(Cl)cc4)cc23)c1F — inhibition (enzyme activity, inhibitor; 1 µM): < 10%
Cc1ccc(Nc2nccc(N(C)c3ccc4c(C)n(C)nc4c3)n2)cc1S(N)(=O)=O — inhibition (enzyme activity, inhibitor; 10 µM): 21%
O=C(O)c1ccc2c(c1)nc(Nc1ccccc1)c1ncncc12 — remaining activity (enzyme activity, inhibitor, radiometric; 1 µM): 11%
Cc1c[nH]c2nccc(Oc3c(F)cc(Nc4cc(Cl)nc(N)n4)cc3F)c12 — remaining binding (cell-free assay, competition with immobilised ligand; 0.1 µM): 100%
CNC(=O)c1cc(Oc2ccc(NC(=O)Nc3ccc(Cl)c(C(F)(F)F)c3)cc2)ccn1 — inhibition (enzyme activity, inhibitor; 0.3 µM): 14%
COc1cccc(CCNc2nc3cc(C(=O)O)ccc3c3cncnc23)c1 — remaining activity (enzyme activity, inhibitor, radiometric; 1 µM): 36%
O=C(NCc1ncc(C(F)(F)F)cc1Cl)c1ccc2c(c1)C1(CCS(=O)(=O)CC1)[C@@H](C1CC1)N2S(=O)(=O)c1ccc(F)cc1 — remaining binding (cell-free assay, competition with immobilised ligand; 1 µM): 70%
Nc1ncnc2occ(-c3ccc(NC(=O)Nc4cc(C(F)(F)F)ccc4F)cc3)c12 — remaining signal (cell-free assay, inhibitor; 20 µM): 0.1%
O=C(O)c1ccc2c(c1)nc(Nc1ccc(Cl)cc1)c1ccncc12 — remaining activity (enzyme activity, inhibitor, radiometric; 1 µM): 6%
COc1cc2ncnc(Nc3ccc(Oc4ccccc4)cc3C)c2cc1OC — inhibition (enzyme activity, inhibitor; 1 µM): 1%
CNC(=O)c1ccc(Nc2ncc(C(F)(F)F)c(NCc3nccnc3N(C)S(C)(=O)=O)n2)cc1 — remaining binding (cell-free assay, competition with immobilised ligand; 0.1 µM): 27%
Cc1cc(NC(=O)c2cccc3cc(-c4cccc5[nH]nc(N)c45)ccc23)ccc1F — activity vs control (enzyme activity, inhibitor; 0.1 µM): 95%
COc1cc(Nc2cnc(C#N)c(O[C@H](C)CN(C)C)n2)ncc1-c1cnn(C)c1 — remaining activity (enzyme activity, inhibitor, radiometric; 1 µM): 95%
COc1cc2nccc(Oc3ccc(NC(=O)c4c5n(n(-c6ccc(F)cc6)c4=O)CCCC5)cc3)c2cc1OC — inhibition (enzyme activity, inhibitor; 0.1 µM): 12%
O=C(O)c1ccc2c(c1)nc(Nc1ccc(F)c(Cl)c1)c1ncncc12 — remaining activity (enzyme activity, inhibitor, radiometric; 1 µM): 6%
COCCOc1nc(-c2ccc(Cl)nc2)nc2c1CN(C(=O)c1ncn3ccccc13)CC2 — remaining binding (cell-free assay, competition with immobilised ligand; 0.1 µM): 90%
O=C(O)c1ccc2c(c1)nc(NCCc1cccc(Cl)c1)c1ccncc12 — remaining activity (enzyme activity, inhibitor, radiometric; 1 µM): 20%
CS(=O)(=O)c1cc(C2(NC(=O)c3cncc4c3cnn4-c3ccc(F)cc3)CC2)ccn1 — remaining binding (cell-free assay, competition with immobilised ligand; 1 µM): 92%
O=C(O)c1ccc2c(c1)nc(NCCc1cccc(Cl)c1)c1ncncc12 — remaining activity (enzyme activity, inhibitor, radiometric; 1 µM): 35%
Cn1nc(C(F)(F)F)cc1-c1cnc(N2CCc3cc(S(=O)(=O)Nc4c(F)cc(Cl)cc4F)cc(N4CCCC4=O)c32)nc1 — remaining binding (cell-free assay, competition with immobilised ligand; 1 µM): 87%
N#Cc1cccc(Nc2nc3cc(C(=O)O)ccc3c3cncnc23)c1 — remaining activity (enzyme activity, inhibitor, radiometric; 1 µM): 17%
O=C1NC(=O)c2cc(Nc3ccc(F)cc3)c(Nc3ccc(F)cc3)cc21 — remaining signal (cell-free assay; 0.5 µM): 102%
FC(F)(F)Oc1cccc(-c2cnc3ccc(-c4ccncc4)nn23)c1 — activity vs control (enzyme activity, inhibitor, radiometric; 5 µM): 29%
O=C1Nc2ccc(Cl)cc2C1=Cc1cc(Cl)c(O)c(Cl)c1 — remaining signal (cell-free assay; 0.5 µM): 102%
CNC(=O)Nc1ccc2c(c1)CC[C@@]21OC(=O)N(CC(=O)N(Cc2ccc(F)cc2)[C@@H](C)C(F)(F)F)C1=O — remaining binding (cell-free assay, competition with immobilised ligand; 1 µM): 85%
